# Reference: ChEMBL document CHEMBL2385018, “Microwave assisted synthesis, cholinesterase enzymes inhibitory activities and molecular docking studies of new pyridopyrimidine derivatives” (Bioorg Med Chem, 2013)
# How the values were obtained:
# [1] = Selectivity ratio of IC50 for equine serum BuChE to IC50 for electric eel AChE
# [2] = biological target: Cholinesterase (Equus caballus, UniProt P81908); assay: Inhibition of equine serum BuChE using S-butyrylthiocholine chloride as substrate incubated for 15 mins prior to substrate addition measured after 30 mins by Ellman's method
# How it was run: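 Modified Ellman method in 0.1 M sodium phosphate buffer, pH 8. Samples were dissolved in DMSO (1 mg/mL stock; 1% DMSO final). Equine serum BChE was preincubated with sample for 15 min at 25 °C. DTNB (10 mM stock) and S-butyrylthiocholine chloride were then added, and absorbance was read at 412 nm after 30 min. Triplicate, blank-corrected, % inhibition versus control.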
# [3] = biological target: Cholinesterase (Equus caballus) (UniProt P81908); assay: Selectivity ratio of Galanthamine IC50 to compound IC50 for equine BChE
# [4] = Selectivity ratio of IC50 for electric eel AChE to IC50 for equine serum BuChE
# [5] = biological target: Acetylcholinesterase (Electrophorus electricus, UniProt O42275); assay: Inhibition of electric eel AChE using […] as substrate incubated for 15 mins prior to substrate addition measured after 30 mins by Ellman's method
# Sequence of Acetylcholinesterase (O42275 whole entry): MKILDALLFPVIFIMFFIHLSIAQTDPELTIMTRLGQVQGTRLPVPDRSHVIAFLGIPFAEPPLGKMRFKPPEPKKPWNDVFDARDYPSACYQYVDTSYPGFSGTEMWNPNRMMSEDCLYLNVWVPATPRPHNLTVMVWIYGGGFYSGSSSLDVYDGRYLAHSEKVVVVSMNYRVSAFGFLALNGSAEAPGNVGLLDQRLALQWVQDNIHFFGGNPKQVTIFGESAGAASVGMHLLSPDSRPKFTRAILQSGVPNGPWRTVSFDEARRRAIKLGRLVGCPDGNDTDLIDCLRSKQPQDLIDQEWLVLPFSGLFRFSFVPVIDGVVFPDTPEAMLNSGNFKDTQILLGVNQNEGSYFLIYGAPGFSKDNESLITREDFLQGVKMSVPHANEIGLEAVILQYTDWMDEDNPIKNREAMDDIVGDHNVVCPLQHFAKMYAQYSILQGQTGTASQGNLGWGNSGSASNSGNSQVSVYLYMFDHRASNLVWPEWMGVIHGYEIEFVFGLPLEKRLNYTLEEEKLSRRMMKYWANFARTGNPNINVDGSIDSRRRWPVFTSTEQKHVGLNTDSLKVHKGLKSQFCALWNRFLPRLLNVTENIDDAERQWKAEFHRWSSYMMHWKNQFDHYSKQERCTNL
# Sequence of Cholinesterase (Equus caballus) (P81908 whole entry): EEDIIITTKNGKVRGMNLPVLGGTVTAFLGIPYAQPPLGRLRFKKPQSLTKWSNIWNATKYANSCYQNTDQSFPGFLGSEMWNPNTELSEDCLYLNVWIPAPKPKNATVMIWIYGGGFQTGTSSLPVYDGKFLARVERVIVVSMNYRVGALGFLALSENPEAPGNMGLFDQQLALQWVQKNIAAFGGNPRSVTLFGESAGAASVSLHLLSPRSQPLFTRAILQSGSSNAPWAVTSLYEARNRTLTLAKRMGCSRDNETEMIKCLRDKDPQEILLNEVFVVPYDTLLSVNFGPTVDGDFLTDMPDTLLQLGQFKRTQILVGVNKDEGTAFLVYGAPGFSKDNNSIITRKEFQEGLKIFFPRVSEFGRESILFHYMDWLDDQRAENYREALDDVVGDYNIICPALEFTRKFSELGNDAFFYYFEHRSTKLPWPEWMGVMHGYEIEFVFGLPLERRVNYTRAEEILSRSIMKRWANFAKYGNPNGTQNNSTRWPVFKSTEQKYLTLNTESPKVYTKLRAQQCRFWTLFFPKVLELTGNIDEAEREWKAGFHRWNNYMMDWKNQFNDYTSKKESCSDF
# Sequence of Cholinesterase (P81908 whole entry): as above
Compound,Ratio IC50 [1],IC50 [2] [µM],Ratio IC50 [3],Ratio IC50 [4],IC50 [5] [µM]
O=C1NC2=C(CNC/C2=C\c2ccc(Br)cc2)C(c2ccc(Br)cc2)N1 (stereo not given),0.39,6.22,2,2.54,15.9
S=C1NC2=C(CNC/C2=C\c2ccc(Cl)cc2)C(c2ccc(Cl)cc2)N1 (stereo not given),2.78,6.26,2,0.35,2.25
Cc1ccccc1/C=C1\CNCC2=C1NC(=O)NC2c1ccccc1C (stereo not given),0.13,5.22,2,7.74,40.4
S=C1NC2=C(CNC/C2=C\c2ccccc2Cl)C(c2ccccc2Cl)N1 (stereo not given),0.09,2.91,2,11.1,32.4
O=C1NC2=C(CNC/C2=C\c2cccc3ccccc23)C(c2cccc3ccccc23)N1 (stereo not given),0.41,5.39,2,2.44,13.2
Cc1ccc(/C=C2\CNCC3=C2NC(=O)NC3c2ccc(C)cc2)cc1 (stereo not given),0.15,7.09,2,6.56,46.5
O=C1NC2=C(CNC/C2=C\c2ccccc2Cl)C(c2ccccc2Cl)N1 (stereo not given),0.1,2.51,2,9.57,24.1
COc1ccccc1/C=C1\CNCC2=C1NC(=S)NC2c1ccccc1OC (stereo not given),1.47,1.18,16,0.67,0.8
O=C1NC2=C(CNC/C2=C\c2ccc(F)cc2)C(c2ccc(F)cc2)N1 (stereo not given),0.43,18.9,2,2.34,44.2
O=C1NC2=C(CNC/C2=C\c2ccccc2)C(c2ccccc2)N1 (stereo not given),0.04,2.86,2,24,68.7
S=C1NC2=C(CNC/C2=C\c2ccccc2)C(c2ccccc2)N1 (stereo not given),0.2,3.78,2,5.09,19.3
S=C1NC2=C(CNC/C2=C\c2ccc(Br)cc2)C(c2ccc(Br)cc2)N1 (stereo not given),0.14,1.65,12,7.2,11.9
Fc1ccc(/C=C2\CNCC3=C2NC(=S)NC3c2ccc(F)cc2)cc1 (stereo not given),0.77,28.8,2,1.29,37.2
S=C1NC2=C(CNC/C2=C\c2ccc(Cl)cc2Cl)C(c2ccc(Cl)cc2Cl)N1 (stereo not given),1.5,49.8,2,0.67,26.3
S=C1NC2=C(CNC/C2=C\c2cccc3ccccc23)C(c2cccc3ccccc23)N1 (stereo not given),4.07,5.58,2,0.25,1.37
O=C1NC2=C(CNC/C2=C\c2ccc(Cl)cc2Cl)C(c2ccc(Cl)cc2Cl)N1 (stereo not given),0.79,23.5,2,1.26,29.9
COc1ccccc1/C=C1\CNCC2=C1NC(=O)NC2c1ccccc1OC (stereo not given),0.27,10.7,2,3.75,40.2
Fc1ccccc1/C=C1\CNCC2=C1NC(=S)NC2c1ccccc1F (stereo not given),0.16,6.5,2,6.21,40.4
O=[N+]([O-])c1cccc(/C=C2\CNCC3=C2NC(=S)NC3c2cccc([N+](=O)[O-])c2)c1 (stereo not given),0.24,8.09,2,4.25,34.3
O=C1NC2=C(CNC/C2=C\c2ccccc2F)C(c2ccccc2F)N1 (stereo not given),0.18,3.31,2,5.61,18.6
Cc1ccc(/C=C2\CNCC3=C2NC(=S)NC3c2ccc(C)cc2)cc1 (stereo not given),0.17,6.27,2,5.95,37.5
Cc1ccccc1/C=C1\CNCC2=C1NC(=S)NC2c1ccccc1C (stereo not given),0.08,3.07,2,12.9,39.7
O=C1NC2=C(CNC/C2=C\c2cccc([N+](=O)[O-])c2)C(c2cccc([N+](=O)[O-])c2)N1 (stereo not given),0.37,10.3,2,2.73,28.3
O=C1NC2=C(CNC/C2=C\c2ccc(Cl)cc2)C(c2ccc(Cl)cc2)N1 (stereo not given),0.45,16.7,2,2.2,36.8
